Measured values reported in ChEMBL document CHEMBL3745596, “Chlorophenoxy aminoalkyl derivatives as histamine H(3)R ligands and antiseizure agents” (Bioorg Med Chem, 2016).
Calls of active or inactive are those of the source.

What was measured:
Mus musculus [1] = experiment: Neurotoxicity in CF1 albino mouse at 30 mg/kg, ip after 0.5 hrs by rotarod test; format: toxicity, organism-based; settings: in vivo
Outline: (§1)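 Rotarod neurotoxicity in male albino CF-1 mice dosed ip with compound suspended in 0.5% methylcellulose. Animal placed on a 1 inch diameter knurled plastic rod rotating at 6 rpm. Neurotoxicity scored when the animal falls off three times within 1 min. Readout is number of animals toxic/number tested at the stated time after dosing. TD50 with 95% confidence interval from the quantitative study.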

Mus musculus [2] = experiment: Anticonvulsant activity in CF1 albino mouse assessed as protection against subcutaneous pentetrazole-induced seizure at 100 mg/kg, ip after 4 hrs; format: functional, organism-based
Outline: (§2)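 Male CF-1 mice, ip in 0.5% methylcellulose; pentetrazole at CD97 (85 mg/kg) injected subcutaneously in a loose fold of neck skin. Observed 30 min; absence of even a threshold seizure (single clonic spasm lasting at least 5 s) counted as protection. Scored protected/tested, or ED50.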

Mus musculus [3] = experiment: Neurotoxicity in CF1 albino mouse assessed as death at 300 mg/kg, ip after 0.5 hrs by rotarod test; format: toxicity, organism-based; settings: in vivo
Outline: (§3)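 Male albino CF-1 mice dosed ip with compound suspended in 0.5% methylcellulose, then placed on a 1-inch knurled plastic rod turning at 6 rpm. A fall three times within 1 min counted as neurotoxicity. Observations were made at 0.5 h and 4 h after dosing. Result given as animals showing toxicity per animals tested, with the kind of toxicity recorded.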

Mus musculus [4] = experiment: Anticonvulsant activity in CF1 albino mouse assessed as protection against maximal electroshock-induced seizure at 100 mg/kg, ip after 4 hrs; format: functional, organism-based
Outline: (§4)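 Male CF-1 mice dosed ip as suspension in 0.5% methylcellulose. Corneal electrodes deliver 60 Hz alternating current, 50 mA for […], after a drop of 0.5% tetracaine HCl in 0.9% NaCl per eye. Protection means abolition of hindlimb tonic extension; scored as protected/tested, or ED50 with 95% confidence interval.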

Mus musculus [5] = experiment: Neurotoxicity in CF1 albino mouse at 100 mg/kg, ip after 4 hrs by rotarod test; format: toxicity, organism-based; settings: in vivo; outline: as §1
Mus musculus [6] = experiment: Anticonvulsant activity in CF1 albino mouse assessed as protection against maximal electroshock-induced seizure at 30 mg/kg, ip after 4 hrs; format: functional, organism-based; outline: as §4
Histamine H3 receptor = Histamine H3 receptor (Homo sapiens, UniProt Q9Y5N1); experiment: Displacement of [3H]-Nalpha-methylhistamine from human recombinant histamine H3 receptor expressed in HEK293 cells after 90 mins; format: cell-based
Mus musculus [7] = experiment: Anticonvulsant activity in CF1 albino mouse assessed as protection against subcutaneous pentetrazole-induced seizure at 100 mg/kg, ip after 0.5 hrs; format: functional, organism-based; outline: as §2
Mus musculus [8] = experiment: Neurotoxicity in CF1 albino mouse at 300 mg/kg, ip after 4 hrs by rotarod test; format: toxicity, organism-based; settings: in vivo; outline: as §1
Mus musculus [9] = experiment: Neurotoxicity in CF1 albino mouse at 30 mg/kg, ip after 4 hrs by rotarod test; format: toxicity, organism-based; settings: in vivo; outline: as §1
Mus musculus [10] = experiment: Neurotoxicity in CF1 albino mouse assessed as unable to grasp rotarod and death at 100 mg/kg, ip after 0.5 hrs by rotarod test; format: toxicity, organism-based; settings: in vivo; outline: as §3
Mus musculus [11] = experiment: Anticonvulsant activity in CF1 albino mouse assessed as protection against maximal electroshock-induced seizure at 100 mg/kg, ip after 0.5 hrs; format: functional, organism-based; outline: as §4
Mus musculus [12] = experiment: Anticonvulsant activity in CF1 albino mouse assessed as protection against maximal electroshock-induced seizure at 30 mg/kg, ip after 0.5 hrs; format: functional, organism-based; outline: as §4
Mus musculus [13] = experiment: Anticonvulsant activity in CF1 albino mouse assessed as protection against subcutaneous pentetrazole-induced seizure at 30 mg/kg, ip after 4 hrs; format: functional, organism-based; outline: as §2
Mus musculus [14] = experiment: Anticonvulsant activity in CF1 albino mouse assessed as protection against subcutaneous pentetrazole-induced seizure at 30 mg/kg, ip after 0.5 hrs; format: functional, organism-based; outline: as §2
Mus musculus [15] = experiment: Anticonvulsant activity in ip dosed CF1 albino mouse assessed as protection against subcutaneous pentetrazole-induced seizure after 0.25 hrs; format: functional; outline: as §2
Mus musculus [16] = experiment: Neurotoxicity in CF1 albino mouse at 30 mg/kg, ip after 0.25 to 4 hrs by rotarod test; format: toxicity, organism-based; settings: in vivo; outline: as §1
Mus musculus [17] = experiment: Anticonvulsant activity in CF1 albino mouse assessed as protection against maximal electroshock-induced seizure at 10 mg/kg, ip after 0.5 hrs; format: functional, organism-based; outline: as §4
Mus musculus [18] = experiment: Anticonvulsant activity in CF1 albino mouse assessed as protection against 6 Hz-psychomotor-induced seizure at 50 mg/kg, ip after 2 hrs; format: functional, organism-based
Outline: (§5)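 Male CF-1 mice, ip suspension in 0.5% methylcellulose. Corneal stimulation 0.2 ms monopolar rectangular pulses at 6 Hz, 32 mA for 3 s via constant-current device; mice without minimal clonic phase seizure counted protected. Groups of four; read at 0.25, 0.5, 1, 2, 4 h; result as protected/tested.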

Mus musculus [19] = experiment: Anticonvulsant activity in CF1 albino mouse assessed as protection against 6 Hz-psychomotor-induced seizure at 30 mg/kg, ip after 0.25 to 4 hrs; format: functional, organism-based; outline: as §5
Mus musculus [20] = experiment: Neurotoxicity in CF1 albino mouse at 3 mg/kg, ip after 0.5 hrs by rotarod test; format: toxicity, organism-based; settings: in vivo; outline: as §1
Mus musculus [21] = experiment: Anticonvulsant activity in CF1 albino mouse assessed as protection against 6 Hz-psychomotor-induced seizure at 50 mg/kg, ip after 0.25 hrs; format: functional, organism-based; outline: as §5
Mus musculus [22] = experiment: Anticonvulsant activity in CF1 albino mouse assessed as protection against 6 Hz-psychomotor-induced seizure at 50 mg/kg, ip after 0.5 hrs; format: functional, organism-based; outline: as §5
Mus musculus [23] = experiment: Anticonvulsant activity in CF1 albino mouse assessed as protection against 6 Hz-psychomotor-induced seizure at 50 mg/kg, ip after 1 hr; format: functional, organism-based; outline: as §5
Mus musculus [24] = experiment: Anticonvulsant activity in CF1 albino mouse assessed as protection against maximal electroshock-induced seizure at 3 mg/kg, ip after 0.5 hrs; format: functional, organism-based; outline: as §4
Mus musculus [25] = experiment: Neurotoxicity in CF1 albino mouse at 10 mg/kg, ip after 0.5 hrs by rotarod test; format: toxicity, organism-based; settings: in vivo
Outline: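 Rotarod neurotoxicity in male CF-1 mice dosed ip as 0.5% methylcellulose suspension: mouse placed on 1 inch knurled rod rotating at 6 rpm; toxicity when the animal falls off three times within 1 min, with other signs noted. Scored as toxic/tested at 0.5 h and 4 h.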

Mus musculus [26] = experiment: Anticonvulsant activity in CF1 albino mouse assessed as protection against 6 Hz-psychomotor-induced seizure at 50 mg/kg, ip after 4 hrs; format: functional, organism-based; outline: as §5
Mus musculus [27] = experiment: Anticonvulsant activity in ip dosed CF1 albino mouse assessed as protection against maximal electroshock-induced seizure after 0.25 hrs; format: functional; outline: as §4
Mus musculus [28] = experiment: Neurotoxicity in CF1 albino mouse at 50 mg/kg, ip after 1 hr by rotarod test; format: toxicity, organism-based; settings: in vivo; outline: as §1
Mus musculus [29] = experiment: Neurotoxicity in CF1 albino mouse at 50 mg/kg, ip after 2 hrs by rotarod test; format: toxicity, organism-based; settings: in vivo; outline: as §1
Rattus norvegicus = experiment: Anticonvulsant activity in Sprague-Dawley rat assessed as protection against maximal electroshock-induced seizure at 30 mg/kg, po; format: functional
Mus musculus [30] = experiment: Neurotoxicity in CF1 albino mouse at 50 mg/kg, ip after 4 hrs by rotarod test; format: toxicity, organism-based; settings: in vivo; outline: as §1
Mus musculus [31] = experiment: Protective index, ratio of TD50 for ip dosed CF1 albino mouse to ED50 for ip dosed CF1 albino mouse assessed as protection against maximal electroshock-induced seizure after 0.25 hrs; format: functional

Histamine H3 receptor, sequence (Q9Y5N1 whole entry): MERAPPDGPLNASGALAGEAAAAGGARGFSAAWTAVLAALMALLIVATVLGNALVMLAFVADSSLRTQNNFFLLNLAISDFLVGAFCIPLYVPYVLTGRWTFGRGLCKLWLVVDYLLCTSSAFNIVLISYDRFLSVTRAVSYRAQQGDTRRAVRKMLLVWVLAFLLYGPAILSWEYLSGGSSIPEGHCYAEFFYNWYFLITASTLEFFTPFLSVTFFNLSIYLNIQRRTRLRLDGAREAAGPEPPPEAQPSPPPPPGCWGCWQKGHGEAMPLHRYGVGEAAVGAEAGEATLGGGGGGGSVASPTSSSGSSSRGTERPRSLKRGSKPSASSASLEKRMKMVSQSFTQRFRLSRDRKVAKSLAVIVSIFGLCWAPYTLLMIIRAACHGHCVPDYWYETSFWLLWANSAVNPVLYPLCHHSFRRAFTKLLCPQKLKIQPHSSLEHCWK

Row | SMILES | Activity (Mus musculus [1]) | Activity (Mus musculus [2]) | Activity (Mus musculus [3]) | Activity (Mus musculus [4]) | Activity (Mus musculus [5]) | Activity (Mus musculus [6]) | Ki (Histamine H3 receptor) [nM] | Activity (Mus musculus [7]) | Activity (Mus musculus [8]) | Activity (Mus musculus [9]) | Activity (Mus musculus [10]) | Activity (Mus musculus [11]) | Activity (Mus musculus [12]) | Activity (Mus musculus [13]) | Activity (Mus musculus [14]) | ED50 (Mus musculus [15]) [mg/kg] | Activity (Mus musculus [17]) | Activity (Mus musculus [20]) | Activity (Mus musculus [24]) | Activity (Mus musculus [25]) | other results
1 | CC1CCCN(CCCCCCCOc2cccc(Cl)c2)C1.O=C(O)C(=O)O (stereo not drawn) | Non-toxic | inactive | Toxic | Active | Non-toxic | inactive | 466 | inactive | Non-toxic | Non-toxic | Toxic | Active | inactive | inactive | inactive |  |  |  |  |  | 
2 | Clc1cccc(OCCCCCCCN2CCCCCC2)c1.O=C(O)C(=O)O | Non-toxic | inactive |  | inactive | Non-toxic | inactive | > 150000 |  | Non-toxic | Non-toxic |  | Active | inactive | inactive | inactive |  |  |  |  |  | 
3 | CCCC(CCC)C(=O)O [VALPROIC ACID] |  |  |  |  |  |  |  |  |  |  |  |  |  |  |  | 220 |  |  |  |  | 
4 | Clc1cccc(OCCCCCCN2CCCCCC2)c1.O=C(O)C(=O)O |  |  | Toxic |  | Non-toxic | inactive | 293 | inactive | Non-toxic | Non-toxic | Toxic | Active | Active | inactive | inactive |  | inactive | Non-toxic | inactive | Non-toxic | Activity (Mus musculus [16]): Non-toxic; Activity (Mus musculus [18]): inactive; Activity (Mus musculus [19]): inactive; Activity (Mus musculus [21]): inactive; Activity (Mus musculus [22]): inactive; Activity (Mus musculus [23]): inactive; Activity (Mus musculus [26]): inactive
5 | CCC1(c2ccccc2)C(=O)NC(=O)NC1=O [PHENOBARBITAL] |  |  |  |  |  |  |  |  |  |  |  |  |  |  |  | 13.2 |  |  |  |  | ED50 (Mus musculus [27]): 21.8 mg/kg
6 | CC1CCN(CCCCCCOc2cccc(Cl)c2)CC1.O=C(O)C(=O)O | Non-toxic |  | Toxic | Active | Non-toxic | inactive | 412 |  | Non-toxic | Non-toxic |  | Active | Active | inactive | inactive |  | inactive | Non-toxic | inactive | Non-toxic | Activity (Mus musculus [28]): Non-toxic; Activity (Mus musculus [29]): Non-toxic; Activity (Rattus norvegicus): 25%; Activity (Mus musculus [30]): Non-toxic; Activity (Mus musculus [21]): Active
7 | Nc1nnc(-c2cccc(Cl)c2Cl)c(N)n1 [LAMOTRIGINE] |  |  |  |  |  |  |  |  |  |  |  |  |  |  |  | > 40 |  |  |  |  | Ratio TD50/ED50 (Mus musculus [31]): 4; ED50 (Mus musculus [27]): 7.47 mg/kg
8 | Clc1ccc(OCCCCCN2CCCCC2)cc1.O=C(O)C(=O)O | Non-toxic | inactive | Toxic |  | Non-toxic | inactive | 427 | inactive | Non-toxic | Non-toxic | Toxic | Active | Active | inactive | inactive |  | inactive | Non-toxic | inactive | Non-toxic | Activity (Rattus norvegicus): inactive
9 | Clc1cccc(OCCCCCCN2CCCCC2)c1.O=C(O)C(=O)O | Non-toxic | inactive | Toxic | Active | Non-toxic | inactive | 255 | inactive | Non-toxic | Non-toxic | Toxic | Active | Active | inactive | inactive |  | inactive | Non-toxic | inactive | Non-toxic | Activity (Mus musculus [18]): inactive; Activity (Mus musculus [28]): Non-toxic; Activity (Mus musculus [29]): Non-toxic; Activity (Rattus norvegicus): 25%; Activity (Mus musculus [30]): Non-toxic; Activity (Mus musculus [22]): inactive; Activity (Mus musculus [23]): inactive; Activity (Mus musculus [26]): inactive
